In ChEMBL document CHEMBL3627612, “Hirsutinolide Series Inhibit Stat3 Activity, Alter GCN1, MAP1B, Hsp105, G6PD, Vimentin, TrxR1, and Importin α-2 Expression, and Induce Antitumor Effects against Human Glioma” (J Med Chem, 2015):
Active and inactive are the calls of the source. No cut-off for these calls is given here.

Experiments:
[1] = biological target: T1, Signal transducer and activator of transcription 1 (Mus musculus) (UniProt P42225); assay: Inhibition of Stat1 dimer DNA binding activity in EGF-stimulated mouse NIH3T3 nuclear extract expressing human EGFR assessed as residual activity at 5 uM preincubated for 30 mins followed by addition of radiolabeled probe hSIE for 30 mins by EMSA
T1 sequence (whole entry): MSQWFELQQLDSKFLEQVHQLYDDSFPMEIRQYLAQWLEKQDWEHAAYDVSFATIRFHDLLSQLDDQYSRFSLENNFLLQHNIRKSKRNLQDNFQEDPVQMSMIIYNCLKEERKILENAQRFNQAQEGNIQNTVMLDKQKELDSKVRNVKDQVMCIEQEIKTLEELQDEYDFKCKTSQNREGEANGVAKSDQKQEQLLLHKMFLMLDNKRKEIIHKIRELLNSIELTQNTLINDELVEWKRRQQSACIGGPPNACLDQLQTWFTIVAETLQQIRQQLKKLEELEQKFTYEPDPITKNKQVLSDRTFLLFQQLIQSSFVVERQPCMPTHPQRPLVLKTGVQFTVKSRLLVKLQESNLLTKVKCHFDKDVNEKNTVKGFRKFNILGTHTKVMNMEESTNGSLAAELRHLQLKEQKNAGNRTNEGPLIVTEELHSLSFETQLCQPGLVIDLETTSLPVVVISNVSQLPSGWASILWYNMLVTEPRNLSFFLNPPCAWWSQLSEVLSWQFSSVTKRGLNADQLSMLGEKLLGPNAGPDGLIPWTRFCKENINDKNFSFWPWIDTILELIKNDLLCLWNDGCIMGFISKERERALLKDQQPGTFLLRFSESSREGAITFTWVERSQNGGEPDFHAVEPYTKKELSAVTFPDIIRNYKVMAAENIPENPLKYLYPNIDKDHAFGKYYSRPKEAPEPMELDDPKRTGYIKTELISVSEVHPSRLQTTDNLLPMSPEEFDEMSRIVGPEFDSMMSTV

[2] = Antiproliferative activity against human Glioma (G10) patient derived xenograft cells at 5 uM after 72 hrs by cyquant assay; format: functional, Glioma cell
[3] = biological target: T2, Signal transducer and activator of transcription 3 (Homo sapiens, UniProt P40763); assay: Inhibition of orthovandate-induced Stat3 phosphorylation in human U251MG cells at 5 uM for 3 hrs by immunoblot analysis in presence of 10 to 300 uM orthovandate; format: cell-based; conditions: U-251
T2 sequence (P40763 whole entry): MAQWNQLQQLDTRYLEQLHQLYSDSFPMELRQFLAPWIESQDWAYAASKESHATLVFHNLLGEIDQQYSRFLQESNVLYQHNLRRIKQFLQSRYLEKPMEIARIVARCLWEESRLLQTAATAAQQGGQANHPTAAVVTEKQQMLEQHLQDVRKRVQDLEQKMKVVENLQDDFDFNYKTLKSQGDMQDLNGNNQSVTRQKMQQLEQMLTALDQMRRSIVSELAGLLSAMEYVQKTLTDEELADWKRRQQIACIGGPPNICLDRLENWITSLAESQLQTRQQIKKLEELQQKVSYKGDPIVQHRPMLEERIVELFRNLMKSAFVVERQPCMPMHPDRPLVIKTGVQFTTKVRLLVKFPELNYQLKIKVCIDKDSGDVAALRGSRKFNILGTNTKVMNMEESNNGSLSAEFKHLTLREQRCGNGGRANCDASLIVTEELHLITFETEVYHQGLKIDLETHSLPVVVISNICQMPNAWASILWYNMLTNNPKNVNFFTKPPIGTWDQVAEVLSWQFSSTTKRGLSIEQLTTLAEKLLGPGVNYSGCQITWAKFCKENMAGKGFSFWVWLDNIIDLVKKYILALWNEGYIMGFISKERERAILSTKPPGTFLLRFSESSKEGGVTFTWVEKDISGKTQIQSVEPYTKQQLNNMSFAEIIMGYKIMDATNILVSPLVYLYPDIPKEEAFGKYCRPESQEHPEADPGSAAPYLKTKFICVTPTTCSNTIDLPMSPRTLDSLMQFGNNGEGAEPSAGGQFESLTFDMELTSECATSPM
Procedure, shortened: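 U251MG cells treated with 5 μM compound for 3 h without or with 10–300 μM Na3VO4. Whole-cell lysates of equal total protein immunoblotted for pStat3 and Stat3. Controls were 0.025% DMSO. Representative of 2–4 determinations.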

[4] = Antiproliferative activity against human Glioma (G22) patient derived xenograft cells at 5 uM after 72 hrs by cyquant assay; format: functional, Glioma cell
U-251 [5] = assay: Effect on PTP1B expression in human U251MG cells at 5 uM after 0.5 to 24 hrs by immunoblot analysis; format: functional, cell-based
Procedure, shortened: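 U251MG cells treated with 5 μM compound for 0–24 h; whole-cell lysates of equal total protein immunoblotted. Controls were 0.025% DMSO-treated cells. Representative of 2–4 independent determinations.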

[6] = Cytotoxicity against mouse NIH/3T3 cells at 5uM after 72 hrs by cyquant cells; format: cell-based; conditions: nih3t3, 72 h
Procedure, shortened: (§1)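 CyQuant proliferation assay after 72 h compound exposure of cultured cells; relative viability normalized to DMSO-treated control; IC50 values derived. Glioma lines grown in RPMI or DMEM with 10% FBS and 1% nonessential amino acids.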

MDA-MB-231 = assay: Antiproliferative activity against human MDA-MB-231 cells at 5 uM for 72 hrs by cyquant assay; format: functional, cell-based
[7] = Antiproliferative activity against human Glioma (G12) patient derived xenograft cells at 5 uM after 72 hrs by cyquant assay; format: functional, Glioma cell
[8] = biological target: T2, Signal transducer and activator of transcription 3; assay: Binding affinity to Stat3 (unknown origin) by NMR analysis
U-251 [9] = assay: Anticlonogenic activity against human U251MG cells for 72 hrs measured after 2 weeks by crystal-violet staining based assay; format: functional, cell-based
Procedure, shortened: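 Single-cell seeding at 250 cells per well; cells treated once the next day for 72 h with 0–5 μM compound, then grown until large colonies were visible (NIH3T3 1 week, MDA-MB-231 and U251MG 2 weeks, MCF-7 4 weeks). Colonies stained with crystal violet for 4 h, imaged and counted.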

NIH3T3 = assay: Modulation of EGF-induced Stat5 phosphorylation in mouse NIH3T3 cells expressing human EGFR at 5 uM preincubated for 3 hrs followed by stimulation with 1 ug/ml EGF for 12 mins by immunoblot analysis; format: cell-based
Procedure, shortened: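 Whole-cell lysates of equal total protein from NIH3T3/hEGFR fibroblasts, pretreated with or without 5 μM compound (control 0.025% DMSO) for 3 h, then stimulated with 1 μg/ml EGF for 12 min. SDS-PAGE immunoblotting for pStat1/Stat1 and pStat5/Stat5 with β-actin or GAPDH loading controls. Representative of 2–4 independent determinations.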

[10] = biological target: T2, Signal transducer and activator of transcription 3; assay: Inhibition of Stat3 dimer DNA binding activity in human U251MG cells nuclear extract at 5 uM by EMSA using radiolabeled probe hSIE; format: cell-based; conditions: U-251, TDE = time-dependent effect
Procedure, shortened: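 Sub-confluent U251MG or U373MG cells treated with compound (5 μM for 0–24 h, or 0–5 μM for 1.5 h). Stat3:DNA bands scanned, quantified and plotted against concentration to derive IC50. Controls were 0.025% DMSO.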

[11] = biological target: T1, Signal transducer and activator of transcription 1 (Mus musculus); assay: Inhibition of Stat1 dimer DNA binding activity in EGF-stimulated mouse NIH3T3 nuclear extract expressing human EGFR at 5 uM preincubated for 30 mins followed by addition of radiolabeled probe hSIE for 30 mins by EMSA
[12] = biological target: T2, Signal transducer and activator of transcription 3; assay: Inhibition of Stat3 dimer DNA binding activity in human U251MG cells nuclear extract after 1.5 hrs by EMSA using radiolabeled probe hSIE
[13] = biological target: T2, Signal transducer and activator of transcription 3; assay: Inhibition of Stat3 activity in human glioma (G22) patient-derived mouse xenograft cells assessed as phosphorylated Stat3 level at 5 uM after 24 hrs by immunoblot analysis
Procedure, shortened: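 Cultured G22 glioma patient-derived mouse xenograft cells (DMEM, 5–10% heat-inactivated FBS) treated with 5 μM compound for 0–24 h. Whole-cell lysates immunoblotted for pStat3, Stat3, GAPDH.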

[14] = biological target: Mitogen-activated protein kinase; ERK1/ERK2 (Homo sapiens) (UniProt P27361+P28482); assay: Modulation of Erk1/2 phosphorylation in human U251MG cells at 5 uM after 0.5 to 24 hrs by immunoblot analysis; format: cell-based; conditions: U-251
Chain of Mitogen-activated protein kinase; ERK1/ERK2 (Homo sapiens) (P27361 whole entry, looked up): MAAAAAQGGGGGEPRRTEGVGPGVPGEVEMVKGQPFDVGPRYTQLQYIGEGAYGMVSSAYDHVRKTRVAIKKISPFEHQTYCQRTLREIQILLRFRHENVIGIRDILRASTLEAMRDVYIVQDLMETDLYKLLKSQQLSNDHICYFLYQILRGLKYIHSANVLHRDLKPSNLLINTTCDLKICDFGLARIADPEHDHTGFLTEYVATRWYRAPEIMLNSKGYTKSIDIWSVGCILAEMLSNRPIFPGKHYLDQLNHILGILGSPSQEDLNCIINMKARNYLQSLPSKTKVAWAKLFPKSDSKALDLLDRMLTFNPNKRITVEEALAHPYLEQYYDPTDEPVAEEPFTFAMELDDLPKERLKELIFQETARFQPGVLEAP
Chain of Mitogen-activated protein kinase; ERK1/ERK2 (Homo sapiens) (P28482 whole entry, looked up): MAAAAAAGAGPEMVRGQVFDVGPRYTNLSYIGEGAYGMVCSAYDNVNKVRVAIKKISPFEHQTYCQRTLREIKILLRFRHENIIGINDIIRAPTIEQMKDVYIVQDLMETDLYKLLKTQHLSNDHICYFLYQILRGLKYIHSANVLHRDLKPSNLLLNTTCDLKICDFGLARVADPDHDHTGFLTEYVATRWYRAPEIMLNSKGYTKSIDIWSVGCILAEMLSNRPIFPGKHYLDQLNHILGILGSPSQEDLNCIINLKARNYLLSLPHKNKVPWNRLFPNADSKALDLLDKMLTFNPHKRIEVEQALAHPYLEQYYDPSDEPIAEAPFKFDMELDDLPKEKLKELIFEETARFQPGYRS
Procedure, shortened: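 U251MG glioma cells (RPMI or DMEM, 10% FBS, 1% nonessential amino acids) treated with 5 μM compound for 0–24 h; 0.025% DMSO control. Whole-cell lysates of equal total protein immunoblotted for pErk1/2, Erk1/2, pJAK2 and JAK2 with β-actin or GAPDH loading controls. Representative of 2–4 independent determinations.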

MCF7 = assay: Antiproliferative activity against human MCF7 cells for 72 hrs by cyquant assay; format: functional, cell-based; conditions: MCF7, 72 h; procedure, shortened: as §1

Activity [1] [%]	inhibition [3]	Activity [8]	inhibition [10]	inhibition [11]	IC50 [12] [µM]	inhibition [13]	Activity [14]	IC50 (MCF7) [µM]	Structure (SMILES)	inhibition (INH) [2] [%]	inhibition (INH) [4] [%]	Activity (U-251 [5])	Activity [6]	inhibition (MDA-MB-231)	inhibition (INH) [7] [%]	Activity (U-251 [9])	inhibition (NIH3T3)
49	Active	Dose-dependent effect	tde	inactive	3.2	inactive	inactive	7.6	C/C=C(\C)C(=O)O[C@H]1C[C@@H](C)[C@]2(OC)CC[C@](C)(/C=C3/OC(=O)C(COC(C)=O)=C31)O2	45	45	inactive	Toxic	Active	25	Dose-dependent effect	inactive
36	Active	Dose-dependent effect	tde	inactive	2.6	inactive	inactive	4.8	C/C=C(\C)C(=O)OCC1=C2/C(=C\[C@@]3(C)CC[C@](O)(O3)[C@H](C)C[C@@H]2O)OC1=O	45	45	inactive	Non-toxic	Active	25	Dose-dependent effect	inactive
68	Active	Dose-dependent effect	tde	inactive	2.2	inactive	inactive	10.7	C/C=C(\C)C(=O)O[C@H]1C[C@@H](C)[C@]2(O)CC[C@](C)(/C=C3/OC(=O)C(COC(C)=O)=C31)O2	45	45	inactive	Toxic	Active	25	Dose-dependent effect	inactive
